Legend:
[1] = test system: HeLa cells; test: Cytotoxicity; assay type: cell-based
[2] = test system: NCI-60 cell panel; test: NCI-60 cell panel, Sulforhodamine B assay; assay type: cell-based; details: NCI-60 panel
Method in brief: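 NCI-60 panel screen. Viability read by Sulforhodamine B staining of total protein, a measure of cell number rather than metabolic activity. Values are GI50, defined from the change in cell counts relative to the starting number of cells. Some panel lines were not tested.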

[3] = test system: MA9.3 AML cell line; test: Cytotoxicity in MA9.3 AML cells; assay type: cell-based, human; details: for therapeutic index: between MA9.3 AML cell line and non-cancerous human CD34+ blood stem/progenitor cells
[4] = test system: human CD34+ blood stem/progenitor cells; test: Cytotoxicity in normal CD34+ blood stem/progenitor cells; assay type: cell-based

## CC(C)N(CCOc1ccc(O)cc1)c1ccccc1 [Compound 4]
[1]
  decrease in potency relative to compound 2: 3 fold

## Oc1ccc(OCCN(CCOc2ccc(O)cc2)c2ccccc2)cc1 [Compound 5]
[1]
  potency relative to compound 3: potency doubled
[2]
  range of distribution of GI50 values: 55 fold

## CN(CCCOc1ccc(O)cc1)c1ccccc1 [Compound 7]
[2]
  range of distribution of GI50 values: 53 fold

## CN(C(=O)COc1ccc(O)cc1)c1ccccc1 [Compound 11]
[1]
  potency / anticancer cell activity (in words): anticancer cell activity was eliminated

## CCOc1ccc(O)cc1 [Compound 12]
[1]
  potency / anticancer cell activity (in words): no potency

## CN(CCCOc1ccccc1)c1ccccc1 [Compound 13]
[1]
  potency / anticancer cell activity (in words): complete loss of potency

## CN(CCCBr)c1ccccc1 [Compound 14]
[1]
  potency / anticancer cell activity (in words): loss of potency

## N.N.[Cl][Pt][Cl] [cisplatin]
[3]; MA9.3 AML cells
  IC50: 14 ± 0.7 µM
[3]
  therapeutic index: 1.0 ± 0.2
[4]
  IC50: 15 ± 2 µM

## COc1cccc2c1C(=O)c1c(O)c3c(c(O)c1C2=O)C[C@@](O)(C(=O)CO)C[C@@H]3O[C@H]1C[C@H](N)[C@H](O)[C@H](C)O1 [doxorubicin]
[3]
  therapeutic index: 0.9 ± 0.2

Source: publication PMC3677216 (Bioorganic & medicinal chemistry letters, 2013)
